Screens (PubChem)
In the library only some 7.4% were active in any assay of this set; here they are far more common.
S1P3 agonist: human S1P3 receptor agonists, primary screen, cell-based, primary and confirmation, NFAT-BLA reporter; S1P3 NFAT-BLA reporter cells, agonism, FRET ratio; relative to 1 µM S1P, basal subtracted; activation, % at 4.5 µM; actives 0.1% (n = 60,000);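 active means activation above the screen-wide mean plus 3 SD, cut at about 4.5% in these data, passing the limit was not always enough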
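Benchmarks: high control 1 µM S1P / System: stable CHO line with human S1P3, Gα16, NFAT-BLA reporter / Dosing: single compound concentration, 4.5 µM final / Timing: 4 h compound at 37 °C, 2 h substrate at RT / Measured by: FRET β-lactamase substrate fluorescence, excitation 405 nm, 460/535 nm emission ratio, background-subtracted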
Jurkat tox 60K: cytotoxicity toward Jurkat T cells, primary screen, cytotoxicity control, cell-based, Jurkat E6.1, 60K MLSMR library | inhibition, % at 4 µM | actives 1.2% (n = 56,000) | Jurkat E6.1 viability, ATP luminescence, 48 h | AID 463, 2006;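 active means inhibition above the mean inhibition of all tested compounds plus 3 SD, cut at about 28% in these data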
M1 agonist: M1 muscarinic receptor agonists, primary screen, CHO-M1 cells, Fluo-4 calcium, agonist mode; actives 3% (n = 64,000); Fluo-4 calcium fluorescence; active compounds read high; Muscarinic acetylcholine receptor M1; B-score at 10 µM;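 active means fluorescence rise, raw or as B-score row- and column-corrected plate score, outside the 99.7% band of its plate's samples, either direction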
JNK3 inh: JNK3 kinase activity inhibitors, primary screen, biochemical, human, purified enzyme; actives 0.61% (n = 60,000); HTS; inhibition, % at 8 µM; Mitogen-activated protein kinase 10 (Homo sapiens), P53779; in the data active means inhibition above about 17%;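 further: 0% = DMSO and 100% = reference inhibitor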
Target sequence (P53779 whole entry, looked up): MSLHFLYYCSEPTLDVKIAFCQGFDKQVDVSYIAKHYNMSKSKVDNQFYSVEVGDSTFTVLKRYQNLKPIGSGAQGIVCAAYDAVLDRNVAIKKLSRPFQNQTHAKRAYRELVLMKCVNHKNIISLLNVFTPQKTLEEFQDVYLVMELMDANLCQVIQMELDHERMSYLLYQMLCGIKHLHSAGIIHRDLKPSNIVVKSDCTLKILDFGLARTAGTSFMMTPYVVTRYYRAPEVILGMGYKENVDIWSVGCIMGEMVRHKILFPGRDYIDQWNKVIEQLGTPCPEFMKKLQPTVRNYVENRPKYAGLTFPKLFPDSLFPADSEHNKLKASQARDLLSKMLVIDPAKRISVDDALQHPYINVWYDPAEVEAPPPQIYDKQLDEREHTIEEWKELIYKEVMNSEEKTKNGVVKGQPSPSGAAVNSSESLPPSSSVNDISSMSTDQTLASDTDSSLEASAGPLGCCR
M1 antagonist: antagonists of rat M1 muscarinic receptor; Muscarinic acetylcholine receptor M1 (Rattus norvegicus), P08482; CHO-M1 cells, Fluo-4 calcium, ACh EC80 antagonist mode; active compounds read low; B-score at 10 µM; actives 3.4% (n = 64,000); AID 628, 2007;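 active means calcium fluorescence response, raw or row-and-column corrected B-score, differing from the plate sample mean either way at a set confidence level, mostly lower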
S1P1 ag-PAM: S1P1 agonists and agonism potentiators, primary screen, cell-based, primary and confirmation screens, CRE-bla reporter | S1P1 CRE-bla cells, forskolin, beta-lactamase FRET, potentiator mode; S1P1 agonist co-added at EC20, 2 nM; 100% = saturating reference agonist, 0% = basal | activation, % at 9.5 µM | actives 0.57% (n = 56,000) | AID 449, 2006;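 active means activation above a cutoff set at the mean activation of all tested compounds plus 3 SD, cut at about 54% in these data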;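 further: forskolin at 4 µM as EC80 and the EC20 agonist is SEW2871; 100% = SEW2871 at its EC100 plus forskolin at EC80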
M1 antag conf: rat M1 muscarinic receptor antagonists, confirmation, CHO cells, Fluo-4 calcium, duplicate | shares compounds with M1 antagonist | ACh EC80 antagonism; active compounds read low | calcium response (max-min fluorescence) at 10 µM | actives 43% (n = 1,700) | AID 677, 2007;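 active means calcium response below the same-plate mean of wells given acetylcholine alone at its 80%-effect dose, minus 3 SD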;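 further: raw fluorescence intensity difference in arbitrary instrument units and not normalized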
mGluR4 antag: human mGluR4 response to M1 antagonist hits, M1 allosteric modulator project, cell-based, antagonist mode, secondary assay 1; actives 0.9% (n = 1,700); CHO-mGluR4 calcium flux, Fluo-4 fluorescence, glutamate EC80; active compounds read low; AID 678, 2007; shares compounds with M1 antagonist; fluorescence response (max-min) at 10 µM;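 active means fluorescence response below the plate's average for near-maximal glutamate wells, less 3 SD of those wells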;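 further: raw unnormalized fluorescence span taken in the window right after glutamate addition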
* marks the source's active call; other numbers are inactive results; . = no result shown.

SMILES	S1P3 agonist	Jurkat tox 60K	M1 agonist	JNK3 inh	M1 antagonist	S1P1 ag-PAM	M1 antag conf	mGluR4 antag
CCn1c(=O)n(CC(=O)NC2CCCC(C)C2C)c(=O)c2ccccc21 (stereo not drawn)	-1	6	0.45	-12	0.93	-22	.	.
CCN(CC)CCCNC(CC(=O)O)C(=O)O (stereo not drawn)	-1	-6	1.1	2	0.063	0	.	.
CCCn1c(=O)c(C(=O)Nc2ccccc2C(=O)OCC)c(O)c2ccccc21	0	-2	-0.31	-5	0.12	11	.	.
CC1(C)Cc2c(sc3c2C2=NCCN2C=N3)CS1	-3	.	-0.36	-3	-5.4*	-3	411*	254
O=C(CN1CCSCC1)N1CCc2[nH]c3ccc(Br)cc3c2C1	-1	3	-0.14	0	-11*	1	124*	230
CCc1ccccc1NC1c2ccccc2C(=O)N1Cc1ccco1 (stereo not drawn)	-1	1	2.2	-4	-2.2*	-10	458	199
CC(C)CC1(C)NC(=O)N(CCN2C(=O)c3ccccc3C2=O)C1=O (stereo not drawn)	0	0	-0.12	-2	0.64	-13	.	.
COc1cccc2c1N1C(=O)c3c(C(=O)O)cccc3C1CC2(C)C (stereo not drawn)	-1	4	0.11	-1	0.48	3	.	.
CN(C)CCOC(=O)C1(c2ccccc2)CCOCC1	0	1	-1.4	5	-3.2*	-4	362*	202
CC(NC(=O)OC1CCCCC1)N1C(=O)C2C3C=CC(C3)C2C1=O (stereo not drawn)	-1	-4	0.7	1	-0.2	11	.	.
COc1cccc(C(=O)N(CN2CCCC2=O)c2cc(C)on2)c1	-1	0	-0.43	-3	-3.4*	-17	545	190
CCn1c(=Nc2ccc(N3CCOCC3)cc2)ccc2ccccc21	-1	7	.	-3	.	4	.	.
CN1CCN(C(=O)c2ccc(COc3ccc(Cl)cc3Cl)cc2)CC1	-1	2	-1.2	5	-2.7*	8	529	228
CCN(CC)C(=O)C1CCCN(Cc2ccc(F)c(F)c2)C1 (stereo not drawn)	-1	8	0.83	-3	-4.1*	8	649	256
O=C(NCc1ccco1)c1ccc2c(=O)n(Cc3ccco3)c(SCC(=O)N3CCCC3)nc2c1	.	.	0.77	.	-0.42	.	.	.
COc1ccc(CNC(=O)NCc2ccc(OC)c(OC)c2)cc1OC	-1	5	-1.4	8	-2.4*	-10	524	206
CCN(CC)CCOc1ncnc2c1oc1ccccc12	-1	-2	0.091	-1	-1.6*	4	584*	198
CCNS(=O)(=O)c1ccc(NC(=O)Cc2ccc(F)cc2)cc1	0	0	0.056	1	-5.5*	0	561*	197
c1coc(CNc2nc(N3CCCCC3)nc3ccccc23)c1	-1	2	2.7	1	-1.5*	-18	465	203
CCCOc1cccc(NC(=O)c2cc(C)oc2C)c1	-2	-6	-0.12	-12	0.56	6	.	.
COc1ccc(N=C2C(=O)Nc3ccccc32)cc1	0	-1	1.7	-1	-4.4*	1	700	197
O=C(c1ccco1)N1CCN(CCCCN2C(=O)c3ccccc3C2=O)CC1	.	.	-0.47	.	-1.4*	.	637	227
